Reference: ChEMBL document CHEMBL4339192, “De Novo Designed Amphipathic α-Helical Antimicrobial Peptides Incorporating Dab and Dap Residues on the Polar Face To Treat the Gram-Negative Pathogen, Acinetobacter baumannii” (J Med Chem, 2019)
Where a SMILES comes first, the peptide text is derived from it. [ ]: non-standard residue; d: D form. Dap = NC[C@H](N)C(=O)O

Legend:
[1] = test system: Acinetobacter baumannii; assay: Antibacterial activity against Acinetobacter baumannii 649 measured after 24 hrs in presence of 25% human serum by microtiter dilution method; format: functional; conditions: Acinetobacter baumannii, 649, 24 h
Outline: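 Blood strain 649 was tested by MH broth microdilution with and without 25% (v/v) human serum added to the medium. The test used a final inoculum of 5 × 10^5 cfu/mL and incubation at 37 °C. The ratio is the MIC in serum over the MIC in MH alone.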

[2] = Therapeutic index, ratio of HC50 for human RBC to MIC for polymyxin B/colistin-resistant Acinetobacter baumannii M89963; format: toxicity; conditions: human red blood cells, read-out: TI
Outline: (§1)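 T.I. = HC50/MIC. For HC50, peptide (quantified by amino acid analysis) was two-fold serially diluted over 12 concentrations up to 1000 μg/mL. It was incubated with 1% fresh human erythrocytes in PBS, pH 7.4, for 18 h at 37 °C. After 800g centrifugation, hemoglobin was read at 570 nm against water (100%) and no-peptide (0%) controls. HC50 came from a lysis-versus-concentration plot, average of 3 replicates.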

[3] = test system: Acinetobacter baumannii; assay: Antibacterial activity against Acinetobacter baumannii 649 measured after 24 hrs by microtiter dilution method; format: functional; conditions: Acinetobacter baumannii, 649, 24 h
Outline: (§2)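 Broth microdilution in Mueller-Hinton (MH) medium. […] Plates were incubated 24 h at 37 °C. MIC was the lowest peptide concentration that inhibited growth, based on three sets of replicates.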

[4] = Therapeutic index, ratio of HC50 for human RBC to MIC for polymyxin B/colistin-resistant Acinetobacter baumannii M89955; format: toxicity; conditions: human red blood cells, read-out: TI; outline: as §1
[5] = Therapeutic index, ratio of HC50 for human RBC to MIC for polymyxin B/colistin-resistant Acinetobacter baumannii M89953; format: toxicity; conditions: human red blood cells, read-out: TI; outline: as §1
[6] = Therapeutic index, ratio of HC50 for human RBC to MIC for polymyxin B/colistin-resistant Acinetobacter baumannii M89951; format: toxicity; conditions: human red blood cells, read-out: TI; outline: as §1
[7] = Therapeutic index, ratio of HC50 for human RBC to MIC for polymyxin B/colistin-resistant Acinetobacter baumannii M89952; format: toxicity; conditions: human red blood cells, read-out: TI; outline: as §1
[8] = Therapeutic index, ratio of HC50 for human RBC to MIC for polymyxin B/colistin-resistant Acinetobacter baumannii M89949; format: toxicity; conditions: human red blood cells, read-out: TI; outline: as §1
[9] = Hemolytic activity against human RBC measured after 18 hrs by spectrophotometric method; format: ADME, cell-based, Erythrocyte; conditions: human red blood cells (erythrocytes)
Outline: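 Peptide (amount by amino acid analysis), two-fold serial dilutions at 12 concentrations up to 1000 μg/mL, with 1% human erythrocytes in PBS pH 7.4, 37 °C, 18 h. Unlysed cells removed by centrifugation (800g); hemoglobin read at 570 nm. Water-lysed cells = 100%, no-peptide cells = 0%. HC50 from plot of % lysis vs concentration (μM), average of 3 replicates.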

[10] = Therapeutic index, ratio of HC50 for human RBC to MIC for polymyxin B/colistin-resistant Acinetobacter baumannii M89941; format: toxicity; conditions: human red blood cells, read-out: TI; outline: as §1
[11] = test system: Acinetobacter baumannii; assay: Antibacterial activity against Acinetobacter baumannii isolate 1001611 measured after 24 hrs by microtiter dilution method; format: functional; conditions: isolate 1001611, 24 h; outline: as §2
[12] = test system: Acinetobacter baumannii; assay: Antibacterial activity against Acinetobacter baumannii isolate 1007660 measured after 24 hrs by microtiter dilution method; format: functional; conditions: isolate 1007660, 24 h; outline: as §2
[13] = test system: Acinetobacter baumannii; assay: Antibacterial activity against Acinetobacter baumannii isolate 1021371 measured after 24 hrs by microtiter dilution method; format: functional; conditions: isolate 1021371, 24 h; outline: as §2
[14] = test system: Acinetobacter baumannii; assay: Antibacterial activity against Acinetobacter baumannii isolate 952654 measured after 24 hrs by microtiter dilution method; format: functional; conditions: isolate 952654, 24 h; outline: as §2
[15] = test system: Acinetobacter baumannii; assay: Antibacterial activity against Acinetobacter baumannii isolate 9383370 measured after 24 hrs by microtiter dilution method; format: functional; conditions: isolate 9383370, 24 h; outline: as §2
[16] = test system: Acinetobacter baumannii; assay: Antibacterial activity against Acinetobacter baumannii isolate 961997 measured after 24 hrs by microtiter dilution method; format: functional; conditions: isolate 961997, 24 h; outline: as §2
[17] = test system: Acinetobacter baumannii; assay: Antibacterial activity against Acinetobacter baumannii isolate 1002956 measured after 24 hrs by microtiter dilution method; format: functional; conditions: isolate 1002956, 24 h; outline: as §2
[18] = test system: Acinetobacter baumannii; assay: Antibacterial activity against Acinetobacter baumannii isolate 977751 measured after 24 hrs by microtiter dilution method; format: functional; conditions: isolate 977751, 24 h; outline: as §2
[19] = test system: Acinetobacter baumannii; assay: Antibacterial activity against Acinetobacter baumannii isolate 1035166 measured after 24 hrs by microtiter dilution method; format: functional; conditions: isolate 1035166, 24 h; outline: as §2
[20] = test system: Acinetobacter baumannii; assay: Antibacterial activity against Acinetobacter baumannii isolate 1010282 measured after 24 hrs by microtiter dilution method; format: functional; conditions: isolate 1010282, 24 h; outline: as §2
[21] = test system: Acinetobacter baumannii; assay: Antibacterial activity against Acinetobacter baumannii isolate 1010245 measured after 24 hrs by microtiter dilution method; format: functional; conditions: isolate 1010245, 24 h; outline: as §2
[22] = test system: Acinetobacter baumannii; assay: Antibacterial activity against Acinetobacter baumannii isolate 1017395 measured after 24 hrs by microtiter dilution method; format: functional; conditions: isolate 1017395, 24 h; outline: as §2
[23] = test system: Acinetobacter baumannii; assay: Antibacterial activity against Acinetobacter baumannii isolate 968886 measured after 24 hrs by microtiter dilution method; format: functional; conditions: isolate 968886, 24 h; outline: as §2
[24] = test system: Acinetobacter baumannii; assay: Antibacterial activity against Acinetobacter baumannii isolate 964304 measured after 24 hrs by microtiter dilution method; format: functional; conditions: isolate 964304, 24 h; outline: as §2
[25] = test system: Acinetobacter baumannii; assay: Antibacterial activity against Acinetobacter baumannii isolate 963659 measured after 24 hrs by microtiter dilution method; format: functional; conditions: isolate 963659, 24 h; outline: as §2
[26] = test system: Acinetobacter baumannii; assay: Antibacterial activity against Acinetobacter baumannii isolate 963618 measured after 24 hrs by microtiter dilution method; format: functional; conditions: isolate 963618, 24 h; outline: as §2
[27] = test system: Acinetobacter baumannii; assay: Antibacterial activity against Acinetobacter baumannii isolate 1018887 measured after 24 hrs by microtiter dilution method; format: functional; conditions: isolate 1018887, 24 h; outline: as §2
[28] = test system: Acinetobacter baumannii; assay: Antibacterial activity against Acinetobacter baumannii isolate 1035794 measured after 24 hrs by microtiter dilution method; format: functional; conditions: isolate 1035794, 24 h; outline: as §2
[29] = test system: Acinetobacter baumannii; assay: Antibacterial activity against Acinetobacter baumannii isolate 981650 measured after 24 hrs by microtiter dilution method; format: functional; conditions: isolate 981650, 24 h; outline: as §2
[30] = test system: Acinetobacter baumannii; assay: Antibacterial activity against Acinetobacter baumannii isolate 965463 measured after 24 hrs by microtiter dilution method; format: functional; conditions: isolate 965463, 24 h; outline: as §2
[31] = test system: Acinetobacter baumannii; assay: Antibacterial activity against polymyxin B/colistin-resistant Acinetobacter baumannii M89963 measured after 24 hrs by microtiter dilution method; format: functional; conditions: M89963, 24 h; outline: as §2
[32] = test system: Acinetobacter baumannii; assay: Antibacterial activity against polymyxin B/colistin-resistant Acinetobacter baumannii M89955 measured after 24 hrs by microtiter dilution method; format: functional; conditions: M89955, 24 h; outline: as §2
[33] = test system: Acinetobacter baumannii; assay: Antibacterial activity against polymyxin B/colistin-resistant Acinetobacter baumannii M89953 measured after 24 hrs by microtiter dilution method; format: functional; conditions: M89953, 24 h; outline: as §2
[34] = test system: Acinetobacter baumannii; assay: Antibacterial activity against polymyxin B/colistin-resistant Acinetobacter baumannii M89952 measured after 24 hrs by microtiter dilution method; format: functional; conditions: M89952, 24 h; outline: as §2
[35] = test system: Acinetobacter baumannii; assay: Antibacterial activity against polymyxin B/colistin-resistant Acinetobacter baumannii M89951 measured after 24 hrs by microtiter dilution method; format: functional; conditions: M89951, 24 h; outline: as §2
[36] = test system: Acinetobacter baumannii; assay: Antibacterial activity against polymyxin B/colistin-resistant Acinetobacter baumannii M89949 measured after 24 hrs by microtiter dilution method; format: functional; conditions: M89949, 24 h; outline: as §2
[37] = test system: Acinetobacter baumannii; assay: Antibacterial activity against polymyxin B/colistin-resistant Acinetobacter baumannii M89941 measured after 24 hrs by microtiter dilution method; format: functional; conditions: M89941, 24 h; outline: as §2

CC(=O)N[C@H](CCCCN)C(=O)N[C@H](CC(C)C)C(=O)N[C@@H](CN)C(=O)N[C@H](CO)C(=O)N[C@H](CC(C)C)C(=O)N[C@H](CC(C)C)C(=O)N[C@@H](CN)C(=O)N[C@@H](C(=O)N[C@H](CC(C)C)C(=O)N[C@H](CO)C(=O)N[C@@H](CN)C(=O)N[C@H](C)C(=O)N[C@H](CCCCN)C(=O)N[C@H](C)C(=O)N[C@H](C)C(=O)N[C@H](CCCCN)C(=O)N[C@H](CC(C)C)C(=O)N[C@@H](CN)C(=O)N[C@@H](C(=O)N[C@H](CC(C)C)C(=O)N[C@H](CC(C)C)C(=O)N[C@@H](CN)C(=O)N[C@H](C)C(=O)N[C@H](CC(C)C)C(=O)N[C@H](CO)C(=O)N[C@@H](CN)C(N)=O)[C@H](C)O)[C@H](C)O (Ac-[dK][dL][Dap][dS][dL][dL][Dap][dT][dL][dS][Dap][dA][dK][dA][dA][dK][dL][Dap][dT][dL][dL][Dap][dA][dL][dS][Dap]-NH2)
0.4 µM: MIC [11]
1.5 µM: MIC [13] | MIC [14] | MIC [16] | MIC [22] | MIC [23] | MIC [24] | MIC [25] | MIC [30] | MIC [31]
> 957: selectivity ratio [2] | selectivity ratio [4] | selectivity ratio [5] | selectivity ratio [6] | selectivity ratio [7] | selectivity ratio [8] | selectivity ratio [10]
3 µM: MIC [1] | MIC [33] | MIC [35]
> 1.15 mM: HC50 at 18 h [9]
0.8 µM: MIC [3] | MIC [12] | MIC [15] | MIC [17] | MIC [18] | MIC [19] | MIC [20] | MIC [21] | MIC [26] | MIC [27] | MIC [28] | MIC [29] | MIC [32] | MIC [34] | MIC [36] | MIC [37]
